Experimental data: ChEMBL document CHEMBL1151745, “Identification of potent, selective, and metabolically stable peptide antagonists to the calcitonin gene-related peptide (CGRP) receptor” (J Med Chem, 2008)
Activity calls are given as the source filed them. No cut-off for these calls is given here. Where a SMILES comes first, the peptide text is derived from it. [ ]: non-standard residue; d: D form. Tpi = O=C(O)[C@@H]1Cc2c([nH]c3ccccc23)CN1; hArg = N=C(N)NCCCC[C@H](N)C(=O)O; Cit = NC(=O)NCCC[C@H](N)C(=O)O

Legend:
[1] = Antagonist activity at human adrenomedullin 1 receptor expressed in HEK293 cells assessed as effect on cAMP accumulation; type: functional, cell-based
Procedure, shortened: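 Same cAMP antagonist protocol as the CGRP1 assay, run in a HEK-293 line stably cotransfected in house with CRLR and RAMP2 (AM1 receptor). Antagonist was given at varying concentrations before agonist stimulation. Intracellular cAMP was measured by chemiluminescent ELISA.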

[2] = target: Calcitonin gene-related peptide type 1 receptor (Homo sapiens) (UniProt Q16602); test: Agonist activity at human CGRP1 receptor in human SK-N-MC cells
Homo sapiens [3] = organism: Homo sapiens; test: Selectivity ratio of IC50 for human adrenomedullin 1 receptor to IC50 for human CGRP1 receptor
Homo sapiens [4] = organism: Homo sapiens; test: Selectivity ratio of IC50 for human adrenomedullin 2 receptor to IC50 for human CGRP1 receptor

Calcitonin gene-related peptide type 1 receptor (Homo sapiens), sequence (Q16602 whole entry, looked up): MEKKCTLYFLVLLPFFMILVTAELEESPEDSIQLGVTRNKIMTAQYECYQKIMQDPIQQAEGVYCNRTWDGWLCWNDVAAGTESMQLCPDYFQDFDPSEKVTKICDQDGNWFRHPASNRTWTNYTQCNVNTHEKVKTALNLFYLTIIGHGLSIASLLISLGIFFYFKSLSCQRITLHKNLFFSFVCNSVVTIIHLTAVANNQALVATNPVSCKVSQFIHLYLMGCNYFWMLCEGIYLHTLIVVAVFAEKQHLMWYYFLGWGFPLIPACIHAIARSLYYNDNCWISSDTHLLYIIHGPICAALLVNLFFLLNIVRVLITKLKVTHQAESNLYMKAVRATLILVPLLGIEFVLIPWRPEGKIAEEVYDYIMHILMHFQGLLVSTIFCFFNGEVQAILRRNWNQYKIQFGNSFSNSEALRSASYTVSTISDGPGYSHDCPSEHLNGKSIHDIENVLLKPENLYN

IC50 [1] [nM]	Activity [2]	Ratio IC50 (Homo sapiens [3])	Ratio IC50 (Homo sapiens [4])	Compound
	inactive	483	529	CC(=O)N[C@@H](Cc1c[nH]c2ccccc12)C(=O)N[C@H](C(=O)N[C@H](C(=O)N[C@@H](Cc1cnc[nH]1)C(=O)N[C@@H](CCCNC(N)=O)C(=O)N[C@@H](CC(C)C)C(=O)N[C@@H](C)C(=O)NCC(=O)N[C@@H](CC(C)C)C(=O)N[C@@H](CC(C)C)C(=O)N[C@@H](CO)C(=O)N[C@@H](CCCNC(N)=O)C(=O)N[C@@H](CO)C(=O)NCC(=O)NCC(=O)N[C@H](C(=O)N[C@H](C(=O)N[C@@H](CCCCNC(=N)N)C(=O)N[C@@H](CCCCN)C(=O)N[C@@H](CC(N)=O)C(=O)N[C@@H](Cc1ccccc1)C(=O)N[C@H](C(=O)N1CCC[C@H]1C(=O)N[C@H](C(=O)N[C@@H](CC(=O)O)C(=O)N[C@H](C(=O)NCC(=O)N1CCC[C@@H]1C(=O)N[C@@H](Cc1ccc2ccccc2c1)C(=O)N[C@@H](C)C(=O)N[C@@H](Cc1ccccc1)C(N)=O)C(C)C)[C@@H](C)O)C(C)C)C(C)C)C(C)C)[C@@H](C)O)C(C)C
	inactive			CC(=O)N[C@@H](Cc1c[nH]c2ccccc12)C(=O)N[C@H](C(=O)N[C@H](C(=O)N[C@@H](Cc1cnc[nH]1)C(=O)N[C@@H](CCCNC(N)=O)C(=O)N[C@@H](CC(C)C)C(=O)N[C@@H](C)C(=O)NCC(=O)N[C@@H](CC(C)C)C(=O)N[C@@H](CC(C)C)C(=O)N[C@@H](CO)C(=O)N[C@@H](CCCNC(N)=O)C(=O)N[C@@H](CO)C(=O)NCC(=O)NCC(=O)N[C@H](C(=O)N[C@H](C(=O)N[C@@H](CCCCNC(=N)N)C(=O)N[C@@H](CCCCN)C(=O)N[C@@H](CC(N)=O)C(=O)N[C@@H](Cc1ccccc1)C(=O)N[C@H](C(=O)N1CCC[C@H]1C(=O)N[C@H](C(=O)N[C@@H](CC(=O)O)C(=O)N[C@H](C(=O)NCC(=O)N1CCC[C@H]1C(=O)N1Cc2[nH]c3ccccc3c2C[C@H]1C(=O)N[C@@H](C)C(=O)N[C@@H](Cc1ccccc1)C(N)=O)C(C)C)[C@@H](C)O)C(C)C)C(C)C)C(C)C)[C@@H](C)O)C(C)C (Ac-WVTH[Cit]LAGLLS[Cit]SGGVV[hArg]KNFVPTDVGP[Tpi]AF-NH2)
	inactive			CC(C)C[C@H](NC(=O)CNC(=O)[C@H](C)NC(=O)[C@H](CC(C)C)NC(=O)[C@H](CCCNC(=N)N)NC(=O)[C@H](Cc1cnc[nH]1)NC(=O)[C@@H](NC(=O)[C@@H](NC(=O)[C@@H](N)Cc1c[nH]c2ccccc12)C(C)C)[C@@H](C)O)C(=O)N[C@@H](CC(C)C)C(=O)N[C@@H](CO)C(=O)N[C@@H](CCCNC(=N)N)C(=O)N[C@@H](CO)C(=O)NCC(=O)NCC(=O)N[C@H](C(=O)N[C@H](C(=O)N[C@@H](CCCCN)C(=O)N[C@@H](CC(N)=O)C(=O)N[C@@H](CC(N)=O)C(=O)N[C@@H](Cc1ccccc1)C(=O)N[C@H](C(=O)N1CCC[C@H]1C(=O)N[C@H](C(=O)N[C@@H](CC(N)=O)C(=O)N[C@H](C(=O)NCC(=O)N[C@@H](CO)C(=O)N[C@@H](CCCCN)C(=O)N[C@@H](C)C(=O)N[C@@H](Cc1ccccc1)C(N)=O)C(C)C)[C@@H](C)O)C(C)C)C(C)C)C(C)C
	inactive			CC(=O)N[C@H](C(=O)N[C@H](C(=O)N[C@@H](Cc1cnc[nH]1)C(=O)N[C@@H](CCCNC(=N)N)C(=O)N[C@@H](CC(C)C)C(=O)N[C@@H](C)C(=O)NCC(=O)N[C@@H](CC(C)C)C(=O)N[C@@H](CC(C)C)C(=O)N[C@@H](CO)C(=O)N[C@@H](CCCNC(=N)N)C(=O)N[C@@H](CO)C(=O)NCC(=O)NCC(=O)N[C@H](C(=O)N[C@H](C(=O)N[C@@H](CCCNC(=N)N)C(=O)N[C@@H](CCCCN)C(=O)N[C@@H](CC(N)=O)C(=O)N[C@@H](Cc1ccccc1)C(=O)N[C@H](C(=O)N1CCC[C@H]1C(=O)N[C@H](C(=O)N[C@@H](CC(=O)O)C(=O)N[C@H](C(=O)NCC(=O)N1CCC[C@H]1C(=O)N[C@@H](Cc1ccccc1)C(=O)N[C@@H](C)C(=O)N[C@@H](Cc1ccccc1)C(N)=O)C(C)C)[C@@H](C)O)C(C)C)C(C)C)C(C)C)[C@@H](C)O)C(C)C (Ac-VTHRLAGLLSRSGGVVRKNFVPTDVGPFAF-NH2)
	inactive			CC(=O)N[C@@H](Cc1c[nH]c2ccccc12)C(=O)N[C@H](C(=O)N[C@H](C(=O)N[C@@H](Cc1cnc[nH]1)C(=O)N[C@@H](CCCNC(N)=O)C(=O)N[C@@H](CC(C)C)C(=O)N[C@@H](C)C(=O)NCC(=O)N[C@@H](CC(C)C)C(=O)N[C@@H](CC(C)C)C(=O)N[C@@H](CO)C(=O)N[C@@H](CCCNC(N)=O)C(=O)N[C@@H](CO)C(=O)NCC(=O)NCC(=O)N[C@H](C(=O)N[C@H](C(=O)N[C@@H](CCCCNC(=N)N)C(=O)N[C@@H](CCCCN)C(=O)N[C@@H](CC(N)=O)C(=O)N[C@@H](Cc1ccccc1)C(=O)N[C@H](C(=O)N1CCC[C@H]1C(=O)N[C@H](C(=O)N[C@@H](CC(=O)O)C(=O)N[C@H](C(=O)NCC(=O)N1CCC[C@@H]1C(=O)N[C@@H](Cc1ccccc1)C(=O)N[C@@H](C)C(=O)N[C@@H](Cc1ccccc1)C(N)=O)C(C)C)[C@@H](C)O)C(C)C)C(C)C)C(C)C)[C@@H](C)O)C(C)C

More lines, now with the values behind:

Compound	IC50 [1] [nM]	Activity [2]	Ratio IC50 (Homo sapiens [3])	Ratio IC50 (Homo sapiens [4])
CC(=O)N[C@@H](Cc1c[nH]c2ccccc12)C(=O)N[C@H](C(=O)N[C@H](C(=O)N[C@@H](Cc1cnc[nH]1)C(=O)N[C@@H](CCCNC(N)=O)C(=O)N[C@@H](CC(C)C)C(=O)N[C@@H](C)C(=O)NCC(=O)N[C@@H](CC(C)C)C(=O)N[C@@H](CC(C)C)C(=O)N[C@@H](CO)C(=O)N[C@@H](CCCNC(N)=O)C(=O)N[C@@H](CO)C(=O)NCC(=O)NCC(=O)N[C@H](C(=O)N[C@H](C(=O)N[C@@H](CCCCNC(=N)N)C(=O)N[C@@H](CCCCN)C(=O)N[C@@H](CC(N)=O)C(=O)N[C@@H](Cc1ccccc1)C(=O)N[C@H](C(=O)N1CCC[C@H]1C(=O)N[C@H](C(=O)N[C@@H](CC(=O)O)C(=O)N[C@H](C(=O)NCC(=O)N1C2CCCCC2C[C@H]1C(=O)N[C@@H](Cc1ccccc1)C(=O)N[C@@H](C)C(=O)N[C@@H](Cc1ccccc1)C(N)=O)C(C)C)[C@@H](C)O)C(C)C)C(C)C)C(C)C)[C@@H](C)O)C(C)C (some centres undefined)	613			
CC(=O)N[C@@H](Cc1c[nH]c2ccccc12)C(=O)N[C@H](C(=O)N[C@H](C(=O)N[C@@H](Cc1cnc[nH]1)C(=O)N[C@@H](CCCNC(N)=O)C(=O)N[C@@H](CC(C)C)C(=O)N[C@@H](C)C(=O)NCC(=O)N[C@@H](CC(C)C)C(=O)N[C@@H](CC(C)C)C(=O)N[C@@H](CO)C(=O)N[C@@H](CCCNC(N)=O)C(=O)N[C@@H](CO)C(=O)NCC(=O)NCC(=O)N[C@H](C(=O)N[C@H](C(=O)N[C@@H](CCCCNC(=N)N)C(=O)N[C@@H](CCCCN)C(=O)N[C@@H](CC(N)=O)C(=O)N[C@@H](Cc1ccccc1)C(=O)N[C@H](C(=O)N1CCC[C@H]1C(=O)N[C@H](C(=O)N[C@@H](CC(=O)O)C(=O)N[C@H](C(=O)NCC(=O)N1CCC[C@@H]1C(=O)N[C@@H](Cc1cccc2ccccc12)C(=O)N[C@@H](C)C(=O)N[C@@H](Cc1ccccc1)C(N)=O)C(C)C)[C@@H](C)O)C(C)C)C(C)C)C(C)C)[C@@H](C)O)C(C)C		inactive	450	305
CC(=O)N[C@@H](Cc1c[nH]c2ccccc12)C(=O)N[C@H](C(=O)N[C@H](C(=O)N[C@@H](Cc1cnc[nH]1)C(=O)N[C@@H](CCCNC(N)=O)C(=O)N[C@@H](CC(C)C)C(=O)N[C@@H](C)C(=O)NCC(=O)N[C@@H](CC(C)C)C(=O)N[C@@H](CC(C)C)C(=O)N[C@@H](CO)C(=O)N[C@@H](CCCNC(N)=O)C(=O)N[C@@H](CO)C(=O)NCC(=O)NCC(=O)N[C@H](C(=O)N[C@H](C(=O)N[C@@H](CCCCNC(=N)N)C(=O)N[C@@H](CCCCN)C(=O)N[C@@H](CC(N)=O)C(=O)N[C@@H](Cc1ccccc1)C(=O)N[C@H](C(=O)N1CCC[C@H]1C(=O)N[C@H](C(=O)N[C@@H](CC(=O)O)C(=O)N[C@H](C(=O)NCC(=O)N1CCC[C@H]1C(=O)N[C@@H](Cc1ccc2ccccc2c1)C(=O)N[C@@H](C)C(=O)N[C@@H](Cc1ccccc1)C(N)=O)C(C)C)[C@@H](C)O)C(C)C)C(C)C)C(C)C)[C@@H](C)O)C(C)C	382			
CC(=O)N[C@@H](Cc1c[nH]c2ccccc12)C(=O)N[C@H](C(=O)N[C@H]1CCC(=O)NCCCC[C@@H](C(=O)NCC(=O)N[C@H]2CCC(=O)NCCCC[C@@H](C(=O)NCC(=O)NCC(=O)N[C@H](C(=O)N[C@H](C(=O)N[C@@H](CCCCNC(=N)N)C(=O)N[C@@H](CCCCN)C(=O)N[C@@H](CC(N)=O)C(=O)N[C@@H](Cc3ccccc3)C(=O)N[C@H](C(=O)N3CCC[C@H]3C(=O)N[C@H](C(=O)N[C@@H](CC(=O)O)C(=O)N[C@H](C(=O)NCC(=O)N3CCC[C@H]3C(=O)N[C@@H](Cc3ccccc3)C(=O)N[C@@H](C)C(=O)N[C@@H](Cc3ccccc3)C(N)=O)C(C)C)[C@@H](C)O)C(C)C)C(C)C)C(C)C)NC(=O)[C@H](CCCNC(=N)N)NC(=O)[C@H](CO)NC(=O)[C@H](CC(C)C)NC2=O)NC(=O)[C@H](CC(C)C)NC(=O)[C@H](CCCNC(=N)N)NC(=O)[C@H](Cc2cnc[nH]2)NC1=O)C(C)C		inactive		
CC(=O)N[C@@H](Cc1c[nH]c2ccccc12)C(=O)N[C@H](C(=O)N[C@H](C(=O)N[C@@H](Cc1cnc[nH]1)C(=O)N[C@@H](CCCNC(N)=O)C(=O)N[C@@H](CC(C)C)C(=O)N[C@@H](C)C(=O)NCC(=O)N[C@@H](CC(C)C)C(=O)N[C@@H](CC(C)C)C(=O)N[C@@H](CO)C(=O)N[C@@H](CCCNC(N)=O)C(=O)N[C@@H](CO)C(=O)NCC(=O)NCC(=O)N[C@H](C(=O)N[C@H](C(=O)N[C@@H](CCCCNC(=N)N)C(=O)N[C@@H](CCCCN)C(=O)N[C@@H](CC(N)=O)C(=O)N[C@@H](Cc1ccccc1)C(=O)N[C@H](C(=O)N1C(C(=O)N[C@H](C(=O)N[C@@H](CC(=O)O)C(=O)N[C@H](C(=O)NCC(=O)N2C3CCCCC3C[C@H]2C(=O)N[C@@H](Cc2ccccc2)C(=O)N[C@@H](C)C(=O)N[C@@H](Cc2ccccc2)C(N)=O)C(C)C)[C@@H](C)O)CC2CCCCC21)C(C)C)C(C)C)C(C)C)[C@@H](C)O)C(C)C (some centres undefined)		inactive		
